The text below walks through data of ChEMBL document CHEMBL4152184, “NB 06: From a simple lysosomotropic aSMase inhibitor to tools for elucidating the role of lysosomes in signaling apoptosis and LPS-induced inflammation” (Eur J Med Chem, 2018).

In experiment [1] the test system is MONO-MAC-6. Briefly: Upregulation of CXCL3 mRNA expression level in human MONO-MAC-6 cells at 5 uM incubated for 30 mins measured after 1 hr by oligonucleotide array hybridization assay relative to control. The class given is functional.
Experiment [2] concerns MONO-MAC-6. The experiment can be described thus: Upregulation of TNFalpha mRNA expression level in LPS-stimulated human MONO-MAC-6 cells at 5 uM preincubated for 30 mins followed by LPS stimulation measured after 2 hrs by qRT-PCR method (reference value: 3.10). The class given is functional. (In general: In qPCR the cycle at which signal appears reflects the starting amount.)

For experiment [3], the target named is T1, Sphingomyelin phosphodiesterase (Homo sapiens) (UniProt P17405).
T1 sequence (whole entry): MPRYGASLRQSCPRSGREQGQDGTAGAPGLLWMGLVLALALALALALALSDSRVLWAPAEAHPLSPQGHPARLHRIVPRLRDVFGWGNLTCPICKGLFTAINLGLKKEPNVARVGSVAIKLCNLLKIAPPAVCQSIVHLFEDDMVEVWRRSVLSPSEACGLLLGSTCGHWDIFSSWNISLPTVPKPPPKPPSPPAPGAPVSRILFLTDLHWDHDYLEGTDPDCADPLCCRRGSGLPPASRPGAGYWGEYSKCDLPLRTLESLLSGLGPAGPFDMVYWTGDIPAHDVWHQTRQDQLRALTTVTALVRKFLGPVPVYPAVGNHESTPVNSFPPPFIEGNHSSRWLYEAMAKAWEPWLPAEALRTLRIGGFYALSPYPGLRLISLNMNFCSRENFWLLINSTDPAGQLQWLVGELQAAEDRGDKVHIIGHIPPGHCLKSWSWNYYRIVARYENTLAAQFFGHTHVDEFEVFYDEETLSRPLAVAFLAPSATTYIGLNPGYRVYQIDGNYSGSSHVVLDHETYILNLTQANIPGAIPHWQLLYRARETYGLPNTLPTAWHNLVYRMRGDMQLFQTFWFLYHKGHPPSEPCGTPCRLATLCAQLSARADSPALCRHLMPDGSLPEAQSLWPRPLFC
Briefly: Inhibition of mmLDL-stimulated acid sphingomyelinase in human PBMC lysates at 100 uM preincubated for 30 mins followed by mmLDL stimulation measured after 4 hrs by YO-PRO-1/Hoechst 33342 staining based assay.

The test system of experiment [4] is MONO-MAC-6. Briefly: Upregulation of CXCL10 mRNA expression level in LPS-stimulated human MONO-MAC-6 cells at 5 uM preincubated for 30 mins followed by LPS stimulation measured after 4 hrs by oligonucleotide array hybridization assay (reference value: 3.07). The class given is functional.
In experiment [5] the test system is MONO-MAC-6. The experiment can be described thus: Downregulation of ICAM1 mRNA expression level in human MONO-MAC-6 cells at 5 uM incubated for 30 mins measured after 6 hrs by oligonucleotide array hybridization assay relative to control. The class given is functional. A digest of the protocol: (§1)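 Total RNA was isolated, transcribed and labeled with DY-647 dye, then co-hybridized with DY-548-labeled cDNA from untreated cells on an inflammation oligonucleotide chip (780 gene probes). Differential expression >1.5 was taken as significant.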

The test system of experiment [6] is MONO-MAC-6. Briefly: Downregulation of IL-6 mRNA expression level in LPS-stimulated human MONO-MAC-6 cells at 5 uM preincubated for 30 mins followed by LPS stimulation measured after 1 hr by qRT-PCR method (reference value: 1). The class given is functional.
Experiment [7] has as its system MONO-MAC-6. Briefly: Downregulation of CXCL3 mRNA expression level in human MONO-MAC-6 cells at 5 uM incubated for 30 mins measured after 4 hrs by oligonucleotide array hybridization assay relative to control. The class given is functional. In short, it runs like this:
as §1

Experiment [8] has as its system MONO-MAC-6. The experiment can be described thus: Downregulation of TNFalpha mRNA expression level in human MONO-MAC-6 cells at 5 uM incubated for 30 mins measured after 6 hrs by qRT-PCR method relative to control. The class given is functional.
Experiment [9] relates to MONO-MAC-6. Briefly: Upregulation of HSPA1A mRNA expression level in LPS-stimulated human MONO-MAC-6 cells preincubated for 30 mins followed by LPS stimulation measured after 4 hrs by qRT-PCR analysis relative to control. The class given is functional.
In experiment [10] the test system is MONO-MAC-6. Briefly: Upregulation of CXCL10 mRNA expression level in human MONO-MAC-6 cells at 5 uM incubated for 30 mins measured after 2 hrs by oligonucleotide array hybridization assay relative to control. The class given is functional.
Experiment [11] has as its system MONO-MAC-6. Briefly: Downregulation of ICAM1 mRNA expression level in LPS-stimulated human MONO-MAC-6 cells at 5 uM preincubated for 30 mins followed by LPS stimulation measured after 2 hrs by oligonucleotide array hybridization assay (reference value: 1.94). The class given is functional. In short, it runs like this: as §1
The subject of experiment [12] is MONO-MAC-6. Briefly: Upregulation of IL-6 mRNA expression level in LPS-stimulated human MONO-MAC-6 cells at 5 uM preincubated for 30 mins followed by LPS stimulation measured after 2 hrs by qRT-PCR method (reference value: […]). The class given is functional.
Experiment [13] deals with MONO-MAC-6. The experiment can be described thus: Upregulation of CXCL2 mRNA expression level in LPS-stimulated human MONO-MAC-6 cells at 5 uM preincubated for 30 mins followed by LPS stimulation measured after 2 hrs by qRT-PCR method (reference value: 4.77). The class given is functional.
In experiment [14] the test system is MONO-MAC-6. Briefly: Downregulation of PTGS2 mRNA expression level in LPS-stimulated human MONO-MAC-6 cells at 5 uM preincubated for 30 mins followed by LPS stimulation measured after 6 hrs by oligonucleotide array hybridization assay (reference value: 3.58). The class given is functional. A digest of the protocol: as §1
In experiment [15] the test system is MONO-MAC-6. The experiment can be described thus: Upregulation of IL23A mRNA expression level in human MONO-MAC-6 cells at 5 uM incubated for 30 mins measured after 4 hrs by qRT-PCR method relative to control. The class given is functional.
In experiment [16] the test system is MONO-MAC-6. Briefly: Upregulation of IL23A mRNA expression level in LPS-stimulated human MONO-MAC-6 cells at 5 uM preincubated for 30 mins followed by LPS stimulation measured after 1 hr by qRT-PCR method (reference value: 1.10). The class given is functional.
In experiment [17] the test system is MONO-MAC-6. The experiment can be described thus: Upregulation of IL23A mRNA expression level in LPS-stimulated human MONO-MAC-6 cells at 5 uM preincubated for 30 mins followed by LPS stimulation measured after 2 hrs by qRT-PCR method (reference value: 1.39). The class given is functional.
Experiment [18] has as its target T2, Acid ceramidase (Homo sapiens) (UniProt Q13510).
T2 sequence (whole entry): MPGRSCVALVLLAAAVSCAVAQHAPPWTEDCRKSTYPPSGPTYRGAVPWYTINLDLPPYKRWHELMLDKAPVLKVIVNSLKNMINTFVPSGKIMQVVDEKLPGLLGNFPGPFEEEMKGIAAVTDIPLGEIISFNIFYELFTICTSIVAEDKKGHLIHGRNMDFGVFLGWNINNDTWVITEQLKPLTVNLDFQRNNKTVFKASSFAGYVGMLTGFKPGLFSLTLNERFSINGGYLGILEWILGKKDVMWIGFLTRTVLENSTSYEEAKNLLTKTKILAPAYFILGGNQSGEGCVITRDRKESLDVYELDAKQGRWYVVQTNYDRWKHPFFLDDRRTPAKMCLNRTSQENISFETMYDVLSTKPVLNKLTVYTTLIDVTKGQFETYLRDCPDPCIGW
The experiment can be described thus: Inhibition of TNFalpha-stimulated acid ceramidase in human PBMC assessed as ratio of C16-ceramide/lipid phosphate level at 10 uM preincubated for 30 mins followed by TNFalpha stimulation measured after 4 hrs by HPLC method (reference value: 0.49). The class given is cell-based. In short, it runs like this: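 Human macrophages from primary culture were preincubated 30 min with 10 µM compound. They were then stimulated 4 h with mmLDL (54 µg/mL), TNFalpha (3 ng/mL) or exogenous C6-ceramide (10 µM), or left unstimulated. Individual ceramide species (C16 and C24:1) were quantified in the cell lipid extracts.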

Active and inactive are the calls of the source. No cut-off for these calls is given here.

`COc1ccc(CCN(C)CCCn2c3ccccc3c3ccccc32)cc1`: the “fold change (FC)” value worked out at 1.46 with MONO-MAC-6 [1]; 1.34 with MONO-MAC-6 [2]; 1.01 with MONO-MAC-6 [4]; 1.79 in the experiment on MONO-MAC-6 [5]; 1.17 in the experiment with MONO-MAC-6 [6]; 1.21 in the experiment with MONO-MAC-6 [7]. In addition, the “fold change (FC)” value is 2.08 in the experiment on MONO-MAC-6 [8]; 2.67 in the experiment with MONO-MAC-6 [9]; 1 in the experiment on MONO-MAC-6 [10]; 1.14 in the experiment with MONO-MAC-6 [11]; 6.12 in the experiment with MONO-MAC-6 [12]; 5.03 in the experiment with MONO-MAC-6 [13]. In addition, the “fold change (FC)” value amounted to 1.06 in the experiment on MONO-MAC-6 [14], 1.39 in the experiment with MONO-MAC-6 [15], 1.03 with MONO-MAC-6 [16] and 1.87 in the experiment with MONO-MAC-6 [17]. Moreover, the inhibition result in [3] is “Active”. For the same compound, the Ratio in [18] was determined as 0.16.
